Positions of bridges follow the written chain, without caps; N, C: chain ends. Residues, ends and D or L forms follow the SMILES beside them. No end group written: not given here.

Consider 4 compounds from publication PMC8776895 (British journal of pharmacology, 2021).

What all share (format): cell-based
The target of one experiment is m-CLR:m-RAMP1 (Mus musculus, UniProt Q9R1W5+Q9WTJ5). Description: cAMP production, agonist concentration-response, transfected Cos7 cells. Particulars: for EC50: SEM. On the technique in general: Changes in cAMP serve as a functional read-out for many G protein-coupled receptors.
Chain of m-CLR:m-RAMP1 (Q9R1W5 23-463, one chain of several): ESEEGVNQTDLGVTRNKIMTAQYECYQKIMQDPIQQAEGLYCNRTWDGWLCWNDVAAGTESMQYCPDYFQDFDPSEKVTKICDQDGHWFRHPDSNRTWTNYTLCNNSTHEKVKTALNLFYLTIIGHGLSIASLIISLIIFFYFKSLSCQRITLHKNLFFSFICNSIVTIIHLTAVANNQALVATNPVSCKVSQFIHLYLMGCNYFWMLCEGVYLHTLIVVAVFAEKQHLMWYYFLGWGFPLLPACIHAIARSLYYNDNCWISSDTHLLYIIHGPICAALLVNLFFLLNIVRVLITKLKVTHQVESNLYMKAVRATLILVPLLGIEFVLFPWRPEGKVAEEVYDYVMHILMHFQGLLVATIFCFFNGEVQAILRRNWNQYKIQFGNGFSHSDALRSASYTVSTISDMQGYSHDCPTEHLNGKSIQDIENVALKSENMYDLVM
The target of another experiment is T1, m-CTR:m-RAMP3 (Mus musculus, UniProt Q60755+Q9WUP1).
T1 sequence (Q60755 42-496 isoform Q60755-2 limits assumed): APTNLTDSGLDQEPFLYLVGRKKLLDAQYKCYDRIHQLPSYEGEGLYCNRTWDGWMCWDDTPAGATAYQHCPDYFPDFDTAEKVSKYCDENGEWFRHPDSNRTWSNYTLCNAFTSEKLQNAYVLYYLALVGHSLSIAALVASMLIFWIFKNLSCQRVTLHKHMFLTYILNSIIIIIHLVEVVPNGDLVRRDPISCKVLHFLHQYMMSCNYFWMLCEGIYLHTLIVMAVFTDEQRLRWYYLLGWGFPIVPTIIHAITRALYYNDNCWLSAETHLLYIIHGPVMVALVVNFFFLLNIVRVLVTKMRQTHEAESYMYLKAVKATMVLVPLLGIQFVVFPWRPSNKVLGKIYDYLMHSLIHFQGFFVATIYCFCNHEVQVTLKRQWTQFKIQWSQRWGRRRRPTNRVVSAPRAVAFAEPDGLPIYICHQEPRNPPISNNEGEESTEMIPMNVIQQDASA
T1 sequence (Q9WUP1 23-147): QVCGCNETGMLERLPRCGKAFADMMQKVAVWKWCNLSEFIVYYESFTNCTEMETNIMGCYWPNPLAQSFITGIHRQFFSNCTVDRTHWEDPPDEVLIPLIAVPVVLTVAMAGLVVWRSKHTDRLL
Described as above. Particulars: for EC50: SEM; for fold increase in potency relative to m-CTR alone: m-CTR:m-RAMP3 versus m-CTR:pcDNA.

The next experiment addresses T2, m-CTR:m-RAMP2 (Mus musculus, UniProt Q60755+Q9WUP0, P10T).
T2 sequence (Q60755 42-496 isoform Q60755-2): T1 sequence (Q60755 42-496 isoform Q60755-2 limits assumed)
T2 sequence (Q9WUP0 45-189): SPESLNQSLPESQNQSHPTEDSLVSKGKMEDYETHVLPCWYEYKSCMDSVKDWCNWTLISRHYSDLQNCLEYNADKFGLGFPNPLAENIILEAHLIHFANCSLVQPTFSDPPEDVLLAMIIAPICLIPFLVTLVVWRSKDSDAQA
Described as above. Particulars: SEM.

Experiment [1] has as its target T3, m-CTR:pcDNA (m-CTR alone) (Mus musculus, UniProt Q60755).
T3 sequence (Q60755 42-496 isoform Q60755-2 limits assumed): T1 sequence (Q60755 42-496 isoform Q60755-2 limits assumed)
The experiment is described as above. The following applies: SEM.

The target in experiment [2] is T4, m-CLR:m-RAMP3 (Mus musculus, UniProt Q9R1W5+Q9WUP1). Described as above. Particulars: SEM.
T4 sequence (Q9R1W5 23-463, one chain of several): as the sequence (Q9R1W5 23-463, one chain of several) above
The next experiment addresses T5, m-CTR:m-RAMP1 (Mus musculus, UniProt Q60755+Q9WTJ5).
T5 sequence (Q60755 42-496 isoform Q60755-2 limits assumed): T1 sequence (Q60755 42-496 isoform Q60755-2 limits assumed)
T5 sequence (Q9WTJ5 27-148): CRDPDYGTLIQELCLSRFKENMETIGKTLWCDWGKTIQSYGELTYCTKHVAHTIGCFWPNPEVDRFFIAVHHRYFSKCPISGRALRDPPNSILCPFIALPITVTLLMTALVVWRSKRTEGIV
The description is as above. Particulars: for EC50: SEM.

Experiment [3] concerns the target T6, m-CLR:m-RAMP2 (Mus musculus, UniProt Q9R1W5+Q9WUP0, P10T). Described as above. Particulars: for EC50: SEM.
In a further experiment the target is m-CLR:pcDNA (Mus musculus, UniProt Q9R1W5). Description: cAMP production, agonist stimulation, Cos7 cells with m-CLR without RAMP. The following applies: concentrations as high as 10 μM. The method in brief: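 Mouse CLR was co-transfected 1:1 with empty pcDNA3.1(+) (no RAMP) into Cos-7 cells with polyethylenimine. Cells were seeded at 15,000–20,000/well, transfected 18–24 h later and used about 48 h after that. After 30 min in DMEM with 1 mM IBMX and 0.1% BSA, agonist peptides were applied for 15 min at 37 °C. Forskolin (100 µM final) served as positive control. cAMP was quantified by LANCE assay from a standard curve, in duplicate or triplicate.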
Chain of m-CLR:pcDNA (Q9R1W5 23-463): as the sequence (Q9R1W5 23-463, one chain of several) above

Experiment [4] concerns the target T6, m-CLR:m-RAMP2. The experiment in a line: Antagonism of agonist-stimulated cAMP production, transfected Cos7 cells.
Experiment [5] has as its target T4, m-CLR:m-RAMP3. The description is as above. The following applies: agonist m-AM, mean ± s.e.m., n = 5, SEM.

T6 sequence (Q9R1W5 23-463, one chain of several): as the sequence (Q9R1W5 23-463, one chain of several) above

As for “PHAQLLRVGCVLGTCQVQNLSHRLWQLVRPAGRRDSAPVDPSSPHSY-NH2 (disulfide 10-15) [m-AM2_47]”, the EC50 (usually the midpoint of the concentration-response curve) was 4.47 nM at m-CLR:m-RAMP1; 2.14 nM at m-CTR:m-RAMP3; 42.7 nM at m-CTR:m-RAMP2; 56.2 nM in experiment [1]; 1.32 nM at m-CLR:m-RAMP3 [2]; 6.92 nM at m-CTR:m-RAMP1. In addition, the response at m-CLR:m-RAMP2 [3] was half-maximal at 10.5 nM (EC50). Moreover, the “fold increase in potency relative to m-CTR alone” value on m-CTR:m-RAMP3 is 26 fold; on m-CTR:m-RAMP1 (m-CTR:m-RAMP1 versus m-CTR:pcDNA) it was “eight”. The “fold less potent than m-AM” value at m-CLR:m-RAMP2 [3] (m-CLR:m-RAMP2, cAMP pEC50) is given as “~ seven”.
Take “YRQSMNQGSRSNGCRFGTCTFQKLAHQIYQLTDKDKDGMAPRNKISPQGY-NH2 (disulfide 14-19) [m-AM]”: the EC50 at m-CLR:m-RAMP1 is 6.61 nM; at m-CTR:m-RAMP3, 3.55 nM; at m-CTR:m-RAMP2 it was 19.5 nM; in [1], 37.2 nM; on m-CLR:m-RAMP3 [2], 0.468 nM; at m-CTR:m-RAMP1 it was 27.5 nM. The same compound showed a concentration giving a half-maximal response (EC50) on m-CLR:m-RAMP2 [3] of 1.55 nM. Also, at m-CTR:m-RAMP3, the “fold increase in potency relative to m-CTR alone” value is 11 fold. At m-CLR:pcDNA, the “cAMP response to stimulation” value is reported as “did not respond”.
Take “h-AM22-52: commonly used AM-receptor antagonist, purchased from Bachem”: the pA2 (commonly the negative logarithm of the molar antagonist concentration that doubles the agonist concentration needed for the same response) with m-CLR:m-RAMP2 [4] (agonist m-AM, m-CLR:m-RAMP2, mean ± s.e.m., n = 5, SEM) amounted to 5.71 ± 0.03; with m-CLR:m-RAMP3 [5], 5.19 ± 0.21. Further, the “fold more effective at m-CLR:m-RAMP2 over m-CLR:m-RAMP3” value in the experiment with m-CLR:m-RAMP2 [4] (from pA2, agonist m-AM) is on record as “three”.
Take `CC(C)C[C@H](NC(=O)[C@H](CCCNC(=N)N)NC(=O)[C@H](Cc1c[nH]cn1)NC(=O)[C@H](CO)NC(=O)[C@H](CC(C)C)NC(=O)[C@H](CC(N)=O)NC(=O)[C@H](CCC(N)=O)NC(=O)[C@@H](NC(=O)[C@H](CCC(N)=O)NC(=O)[C@@H]1CSSC[C@H](NC(=O)CNC(=O)[C@@H](N)C(C)C)C(=O)N[C@@H](C(C)C)C(=O)N[C@@H](CC(C)C)C(=O)NCC(=O)N[C@@H]([C@@H](C)O)C(=O)N1)C(C)C)C(=O)N[C@@H](Cc1c[nH]c2ccccc12)C(=O)N[C@@H](CCC(N)=O)C(=O)N[C@@H](CC(C)C)C(=O)N[C@H](C(=O)N[C@@H](CCCNC(=N)N)C(=O)N1CCC[C@H]1C(=O)N[C@@H](C)C(=O)NCC(=O)N[C@@H](CCCNC(=N)N)C(=O)N[C@@H](CCCNC(=N)N)C(=O)N[C@@H](CC(=O)O)C(=O)N[C@@H](CO)C(=O)N[C@@H](C)C(=O)N1CCC[C@H]1C(=O)N[C@H](C(=O)N[C@@H](CC(=O)O)C(=O)N1CCC[C@H]1C(=O)N[C@@H](CO)C(=O)N[C@@H](CO)C(=O)N1CCC[C@H]1C(=O)N[C@@H](Cc1c[nH]cn1)C(=O)N[C@@H](CO)C(=O)N[C@@H](Cc1ccc(O)cc1)C(N)=O)C(C)C)C(C)C` [m-AM2_40] (H-VGCVLGTCQVQNLSHRLWQLVRPAGRRDSAPVDPSSPHSY-NH2; disulfide 3-8; N-terminus assumed): the EC50 is 0.955 nM on m-CLR:m-RAMP1; 1.66 nM on m-CTR:m-RAMP3; 8.13 nM at m-CTR:m-RAMP2; 12.3 nM in experiment [1]; 0.776 nM at m-CLR:m-RAMP3 [2]; 3.02 nM on m-CTR:m-RAMP1. Moreover, the half-maximal effective concentration (EC50) at m-CLR:m-RAMP2 [3] is 3.72 nM. In addition, the “fold less potent than m/r-αCGRP” value on m-CLR:m-RAMP1 (m-CLR:m-RAMP1, cAMP pEC50) is listed as “approximately 14 fold”.
